Source: ChEMBL document CHEMBL1821556, “Structure-activity relationships of antitubercular nitroimidazoles. 3. Exploration of the linker and lipophilic tail of ((s)-2-nitro-6,7-dihydro-5H-imidazo[2,1-b][1,3]oxazin-6-yl)-(4-trifluoromethoxybenzyl)amine (6-amino PA-824)” (J Med Chem, 2011)
In brackets after ≈: the same amount, converted by molar mass.

Experiments:
[1] = system: Mycobacterium tuberculosis; assay: Antitubercular activity against Mycobacterium tuberculosis; assay type: functional
Procedure, shortened: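 Whole-cell assay against replicating Mtb, scored as MIC99 in μM. Run multiple times in two independent laboratories, with discrepant results repeated until concordant. Values are averages of multiple measurements ± SD.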

[2] = system: Mycobacterium tuberculosis; assay: Bactericidal activity against Mycobacterium tuberculosis assessed as minimum concentration required for anaerobicidal activity; assay type: functional
Procedure, shortened: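 Minimum anaerobicidal concentration (μM) against non-replicating Mtb. Run multiple times in two independent laboratories, with discrepant results repeated until concordant. Values are averages of multiple measurements ± SD.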

[3] = Solubility of the compound; assay type: physicochemical
Procedure, shortened: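 Solubility was measured in buffer at pH 6.8 and reported in μg/mL.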

Liver [4] = assay: Half life in mouse liver microsome at 5 mg/kg, iv after 24 hrs by LC/MS/MS analysis; assay type: ADME; conditions: microsomes
[5] = Solubility of the compound at pH 6.8; assay type: physicochemical; conditions: buffer
Liver [6] = assay: Intrinsic clearance in mouse liver microsome at 5 mg/kg, iv after 24 hrs by LC/MS/MS analysis; assay type: ADME; conditions: microsomes
[7] = Elimination half life in mouse at 5 mg/kg, iv by LC/MS/MS analysis; assay type: ADME, organism-based; set-up: dose 5 mg/kg, route intravenous; conditions: in vivo, read-out: beta t1/2 (converted)
Procedure, shortened: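 Single intravenous dose of 5mg/kg, using the supernatant of a centrifuged formulation. Blood was sampled at time points from 1min to 24h after dosing. Plasma was extracted and analysed by LC/MS/MS. Pharmacokinetic parameters, including elimination half-life, came from non-compartmental analysis.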

SMILES	MIC99 [1] [µM]	Activity [2] [µM]	solubility [3]	t1/2 (Liver [4]) [min]	solubility [5] [µg/mL]	CL (Liver [6]) [µL/min/mg]	half-life [7] [min]	solubility ([5]; read-out: solubility) [µg/mL]
O=C(c1ccc(Cl)cc1)N(Cc1ccc(OC(F)(F)F)cc1)[C@@H]1COc2nc([N+](=O)[O-])cn2C1	1.3 (≈ 0.646 µg/mL)	7.8						
O=CN(Cc1ccc(OC(F)(F)F)cc1)[C@@H]1COc2nc([N+](=O)[O-])cn2C1	0.79 (≈ 0.305 µg/mL)	12.5						
CC(=O)N(Cc1ccc(OC(F)(F)F)cc1)[C@@H]1COc2nc([N+](=O)[O-])cn2C1	50 (≈ 20 µg/mL)	>50						
CCC(=O)N(Cc1ccc(OC(F)(F)F)cc1)[C@@H]1COc2nc([N+](=O)[O-])cn2C1			Insoluble					
O=C(c1ccccc1)N(Cc1ccc(OC(F)(F)F)cc1)[C@@H]1COc2nc([N+](=O)[O-])cn2C1	8.8 (≈ 4.07 µg/mL)	>50						
O=C(c1ccccc1Cl)N(Cc1ccc(OC(F)(F)F)cc1)[C@@H]1COc2nc([N+](=O)[O-])cn2C1	5.6 (≈ 2.78 µg/mL)	>50						
O=C(c1cccc(Cl)c1)N(Cc1ccc(OC(F)(F)F)cc1)[C@@H]1COc2nc([N+](=O)[O-])cn2C1	7.5 (≈ 3.73 µg/mL)	21						
CN(Cc1ccc(OC(F)(F)F)cc1)[C@@H]1COc2nc([N+](=O)[O-])cn2C1	0.15 (≈ 0.0558 µg/mL)	2.5		11	10 (≈ 26.9 µM)	124.9		
CCCN(Cc1ccc(OC(F)(F)F)cc1)[C@@H]1COc2nc([N+](=O)[O-])cn2C1	0.11 (≈ 0.044 µg/mL)	3.8		3.4	< 2	407		
CC(C)N(Cc1ccc(OC(F)(F)F)cc1)[C@@H]1COc2nc([N+](=O)[O-])cn2C1	0.34 (≈ 0.136 µg/mL)	11		3.2	< 2	433		
CCNC(=O)N(Cc1ccc(OC(F)(F)F)cc1)[C@@H]1COc2nc([N+](=O)[O-])cn2C1	17 (≈ 7.3 µg/mL)	69						
O=[N+]([O-])c1cn2c(n1)OC[C@@H](NCc1ccc(OC(F)(F)F)cc1OCc1ccccc1)C2	0.24 (≈ 0.111 µg/mL)	7.5						
COc1cc(OC(F)(F)F)ccc1CN[C@@H]1COc2nc([N+](=O)[O-])cn2C1	0.23 (≈ 0.0893 µg/mL)	5.2						
O=[N+]([O-])c1cn2c(n1)OC[C@@H](NCc1ccc(OC(F)(F)F)cc1Oc1ccccc1)C2	0.06 (≈ 0.027 µg/mL)	4.4		6.4	3 (≈ 6.66 µM)	216.6		
O=[N+]([O-])c1cn2c(n1)OC[C@@H](NCc1ccc(OC(F)(F)F)cc1OCC1CC1)C2	0.1 (≈ 0.0428 µg/mL)	4.2		1.6	6 (≈ 14 µM)	866.3		
O=[N+]([O-])c1cn2c(n1)OC[C@@H](NCc1ccc(OC(F)(F)F)cc1OC1CC1)C2	0.06 (≈ 0.0249 µg/mL)	2		9.2	11 (≈ 26.5 µM)	150.7		
O=[N+]([O-])c1cn2c(n1)OC[C@@H](NCc1ccc(OC(F)(F)F)cc1O)C2	0.09 (≈ 0.0337 µg/mL)	4.4		14.3	25 (≈ 66.8 µM)	96.9		
O=[N+]([O-])c1cn2c(n1)OC[C@@H](NCc1ccc(OC(F)(F)F)cc1F)C2	0.12 (≈ 0.0452 µg/mL)	2.5		14.5	72 (≈ 191 µM)	95.6		
O=[N+]([O-])c1cn2c(n1)OC[C@@H](NCc1ccc(OC(F)(F)F)cc1Cl)C2	0.13 (≈ 0.0511 µg/mL)	2.1		19.9	30 (≈ 76.4 µM)	69.7		
O=[N+]([O-])c1cn2c(n1)OC[C@@H](NCc1ccc(OC(F)(F)F)cc1Br)C2	0.09 (≈ 0.0393 µg/mL)	2						
O=[N+]([O-])c1cn2c(n1)OC[C@@H](NCc1ccc(OC(F)(F)F)cc1N1CCCCC1)C2	0.21 (≈ 0.0927 µg/mL)	11						
O=[N+]([O-])c1cn2c(n1)OC[C@@H](NCc1ccc(OC(F)(F)F)cc1N1CCOCC1)C2	0.15 (≈ 0.0665 µg/mL)	10						
CN1CCN(c2cc(OC(F)(F)F)ccc2CN[C@@H]2COc3nc([N+](=O)[O-])cn3C2)CC1	2.2 (≈ 1 µg/mL)	33						

SMILES	MIC99 [1] [µM]	Activity [2] [µM]	solubility [3]	t1/2 (Liver [4]) [min]	solubility [5] [µg/mL]	CL (Liver [6]) [µL/min/mg]	half-life [7] [min]	solubility ([5]; read-out: solubility) [µg/mL]
O=[N+]([O-])c1cn2c(n1)OC[C@@H](NCc1ccc(OC(F)(F)F)c(F)c1)C2	0.12 (≈ 0.0452 µg/mL)	4.2		23.6		58.7		
O=[N+]([O-])c1cn2c(n1)OC[C@@H](OCc1ccc(OC(F)(F)F)c(F)c1)C2	0.17 (≈ 0.0641 µg/mL)	7.5						
O=[N+]([O-])c1cn2c(n1)OC[C@@H](NCc1ccc(OC(F)(F)F)c(Cl)c1)C2	0.12 (≈ 0.0471 µg/mL)	4.2		13.4		103.4	258	
COc1cc(CN[C@@H]2COc3nc([N+](=O)[O-])cn3C2)ccc1OC(F)(F)F	0.07 (≈ 0.0272 µg/mL)	2.1						
COc1cc(CO[C@@H]2COc3nc([N+](=O)[O-])cn3C2)ccc1OC(F)(F)F	0.13 (≈ 0.0506 µg/mL)	4.2						
O=[N+]([O-])c1cn2c(n1)OC[C@@H](NCc1ccc(OC(F)(F)F)c(O)c1)C2	0.16 (≈ 0.0599 µg/mL)	7.5		22.4		61.9	24	
O=[N+]([O-])c1cn2c(n1)OC[C@@H](OCc1ccc(OC(F)(F)F)c(O)c1)C2	0.14 (≈ 0.0525 µg/mL)	8.3						
O=[N+]([O-])c1cn2c(n1)OC[C@@H](NCc1ccc(OC(F)(F)F)c(Oc3ccccc3)c1)C2	0.14 (≈ 0.0631 µg/mL)	3.9		9.3		149		< 2
COC(=O)c1cc(CN[C@@H]2COc3nc([N+](=O)[O-])cn3C2)ccc1OC(F)(F)F	0.14 (≈ 0.0583 µg/mL)	11						
O=[N+]([O-])c1cn2c(n1)OC[C@@H](NCc1ccc(OC(F)(F)F)c(N3CCOCC3)c1)C2	0.15 (≈ 0.0665 µg/mL)	7						
CN1CCN(c2cc(CN[C@@H]3COc4nc([N+](=O)[O-])cn4C3)ccc2OC(F)(F)F)CC1	0.17 (≈ 0.0776 µg/mL)	7.8						
O=[N+]([O-])c1cn2c(n1)OC[C@@H](NCc1ccc(OC(F)(F)F)cc1)C2	0.36 (≈ 0.129 µg/mL)	14						
O=[N+]([O-])c1cn2c(n1)OC[C@@H](NC(c1ccc(OC(F)(F)F)cc1)c1ncco1)C2 (mixture of isomers)	0.4	7.8						
CC(N[C@@H]1COc2nc([N+](=O)[O-])cn2C1)c1ccc(OC(F)(F)F)cc1 (mixture of isomers)	0.44	5.6						
O=[N+]([O-])c1cn2c(n1)OC[C@@H](NC(c1ccc(OC(F)(F)F)cc1)c1ncc[nH]1)C2 (mixture of isomers)	0.52	17						
CCC(N[C@@H]1COc2nc([N+](=O)[O-])cn2C1)c1ccc(OC(F)(F)F)cc1 (mixture of isomers)	0.36	3.1						
CCCC(N[C@@H]1COc2nc([N+](=O)[O-])cn2C1)c1ccc(OC(F)(F)F)cc1 (mixture of isomers)	0.27	3.8						
CCCCC(N[C@@H]1COc2nc([N+](=O)[O-])cn2C1)c1ccc(OC(F)(F)F)cc1 (mixture of isomers)	0.15	4.4						
NC(=O)C(N[C@@H]1COc2nc([N+](=O)[O-])cn2C1)c1ccc(OC(F)(F)F)cc1 (mixture of isomers)	0.41	30						
O=[N+]([O-])c1cn2c(n1)OC[C@@H](NC(CO)c1ccc(OC(F)(F)F)cc1)C2 (mixture of isomers)	0.3	11						
O=[N+]([O-])c1cn2c(n1)OC[C@@H](NC(CCO)c1ccc(OC(F)(F)F)cc1)C2 (mixture of isomers)	0.13	23						
O=[N+]([O-])c1cn2c(n1)OC[C@@H](OCc1ccc(OC(F)(F)F)cc1)C2 [PRETOMANID]	0.63 (≈ 0.226 µg/mL)	8.8						
